# Experimental data reported in ChEMBL document CHEMBL1129963, “Sulfonimidamide analogs of oncolytic sulfonylureas” (J Med Chem, 1997).
# Assays:
# [1] = test system: CCRF-CEM; assay: In vitro cytotoxicity against CCRF-CEM cells; type: functional, cell-based; settings: Homo sapiens
# Procedure, shortened: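 CCRF-CEM cells were grown in culture for 72 h with compound. The value is the concentration that inhibited growth to 50% of control growth.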
# [2] = test system: Mus musculus; assay: In vivo antitumor activity of compound against subaxillary implanted 6C3HED lymphosarcoma implanted in C3H mice at a dose of 50 mg/kg administered perorally twice daily for a period of 8 days.; type: functional; settings: 192 h, route oral
# Procedure, shortened: (§1)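 6C3HED lymphosarcoma was carried in C3H mice. Compound was dosed at the stated route and schedule for 8 days (daily, twice daily, or days 1, 3, 5, 7) and tumor growth inhibition was scored against controls. The table value is the lowest dose giving >80% inhibition, or the highest dose tested. Deaths per group were recorded.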
# [3] = test system: Mus musculus; assay: In vivo antitumor activity against subaxillary implanted 6C3HED lymphosarcoma implanted in C3H mice at a dose of 150 mg/kg administered perorally twice daily for a period of 8 days.; type: functional; settings: for inhibition in vivo at 150 mg/kg: Mus musculus, 6C3HED, po, 192 h; for Inhibition: route oral, 150 mg/kg; procedure, shortened: as §1
# [4] = test system: Mus musculus; assay: In vivo antitumor activity of compound against subaxillary implanted 6C3HED lymphosarcoma implanted in C3H mice at a dose of 150 mg/kg administered perorally daily for a period of 8 days.; type: functional; settings: 192 h, route oral; procedure, shortened: as §1
# [5] = (§2) Metabolic breakdown to the o-sulfate of p-chloroaniline (2-amino-5-chlorophenyl sulfate) by giving 100 mg/kg oral doses of the compound; type: ADME, organism-based; set-up: dose 100 mg/kg, route oral; settings: in vivo
# Procedure, shortened: (§3)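 Groups of two to four mice received single 100 mg/kg oral doses of each compound. Urine was pooled over 0-24 h, and the 2-amino-5-chlorophenyl sulfate excreted in 24 h per mouse was quantified as the marker of p-chloroaniline release.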
# [6] = test system: Mus musculus; assay: (§4) In vivo antitumor activity of compound against subaxillary implanted 6C3HED lymphosarcoma implanted in C3H mice at a dose of 75 mg/kg administered perorally twice daily for a period of 8 days.; type: functional; settings: 192 h, route oral; procedure, shortened: as §1
# [7] = test system: Mus musculus; assay: as §4; type: functional; settings: route oral
# Procedure, shortened: (§5)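 Oral dosing twice daily for 8 days in C3H mice bearing 6C3HED lymphosarcoma. Read-out is percent tumor growth inhibition relative to controls, with deaths per group also recorded. The full in vivo protocol is given in an earlier report.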
# [8] = % dose converted to 4-(S-amino-N-{[(4-chlorophenyl)amino]carbonyl}sulfonimidoyl)benzoic acid (compound 41); type: ADME
# [9] = % dose converted to 2-amino-5-chlorophenyl sulfate; type: ADME; procedure, shortened: as §3
# [10] = test system: Mus musculus; assay: In vivo antitumor activity against subaxillary implanted 6C3HED lymphosarcoma implanted in C3H mice at a dose of 300 mg/kg administered perorally twice daily for a period of 8 days.; type: functional; settings: 192 h, route oral; procedure, shortened: as §1
# [11] = test system: Mus musculus; assay: In vivo antitumor activity against subaxillary implanted 6C3HED lymphosarcoma implanted in C3H mice at a dose of 300 mg/kg administered perorally daily for a period of 8 days.; type: functional; settings: 192 h, route oral; procedure, shortened: as §1
# [12] = test system: Mus musculus; assay: as §2; type: functional; procedure, shortened: as §3
# [13] = test system: Mus musculus; assay: In vivo antitumor activity of compound against subaxillary implanted 6C3HED lymphosarcoma implanted in C3H mice at a dose of 243 mg/kg administered intraperitoneally daily for a period of 8 days.; type: functional; settings: ip, 192 h, route intraperitoneal; procedure, shortened: as §1
# [14] = test system: Mus musculus; assay: (§6) In vivo antitumor activity of compound against subaxillary implanted 6C3HED lymphosarcoma implanted in C3H mice at a dose of 25 mg/kg administered perorally twice daily for a period of 8 days.; type: functional; settings: 192 h, route oral; procedure, shortened: as §1
# [15] = test system: Mus musculus; assay: In vivo antitumor activity of compound against subaxillary implanted 6C3HED lymphosarcoma implanted in C3H mice at a dose of 150 mg/kg administered perorally twice daily for a period of 8 days; Toxic; type: functional, organism-based; set-up: dose 150 mg/kg; procedure, shortened: as §1
# [16] = test system: Mus musculus; assay: as §6; type: functional; settings: route oral; procedure, shortened: as §5
# [17] = test system: Mus musculus; assay: In vivo antitumor activity of compound against subaxillary implanted 6C3HED lymphosarcoma implanted in C3H mice at a dose of 300 mg/kg administered intraperitoneally daily for a period of 8 days.; type: functional; settings: ip, 192 h, route intraperitoneal; procedure, shortened: as §1
# [18] = test system: Mus musculus; assay: In vivo antitumor activity of compound against subaxillary implanted 6C3HED lymphosarcoma implanted in C3H mice at a dose of 25 mg/kg administered perorally daily for a period of 8 days.; type: functional; settings: 192 h, route oral; procedure, shortened: as §1
smiles,measurement,setting,value
CC(=O)OCc1ccc([S+](N)([O-])=NC(=O)Nc2ccc(Cl)cc2)cc1 (stereo not given),IC50,[1],> 20 µg/mL
same,inhibition in vivo at 50 mg/kg,[2],87%
CN[S+]([O-])(=NC(=O)Nc1ccc(Cl)cc1)c1ccc2c(c1)CCC2 (stereo not given),IC50,[1],10.8 µg/mL
same,inhibition in vivo at 150 mg/kg,[3],75%
CN[S+]([O-])(=NC(=O)Nc1ccc(Cl)cc1)c1ccc(C)cc1 (stereo not given),inhibition in vivo at 150 mg/kg,[4],93%
same,IC50,[1],> 20 µg/mL
same,Activity,[5],1.2 µM
"Cc1ccc([S+](N)([O-])=NC(=O)Nc2ccc(Cl)cc2)cc1 (single isomer, unassigned; (-))",inhibition in vivo at 75 mg/kg,[6],100%
same,Inhibition,[3],100%
same,Lethality,[7],60%
same,Dose converted,[8],18%
same,Dose converted,[9],4.7%
same,Activity,[5],0.58 µM
Cc1ccc([S+]([O-])(=NC(=O)Nc2ccc(Cl)cc2)NCC(C)C)cc1 (stereo not given),inhibition in vivo at 75 mg/kg,[6],85%
same,IC50,[1],0.7 µg/mL
C=CCN[S+]([O-])(=NC(=O)Nc1ccc(Cl)cc1)c1ccc(C)cc1 (stereo not given),IC50,[1],10 µg/mL
same,inhibition in vivo at 300 mg/kg,[10],45%
CC(C)(C)c1ccc([S+](N)([O-])=NC(=O)Nc2ccc(Cl)cc2)cc1 (stereo not given),IC50,[1],1.7 µg/mL
same,inhibition in vivo at 300 mg/kg,[10],11%
N[S+]([O-])(=NC(=O)Nc1ccc(Cl)cc1)c1ccc(Br)cc1 (stereo not given),IC50,[1],10.6 µg/mL
same,inhibition in vivo at 150 mg/kg,[3],89%
Cc1ccc([S+]([O-])(=NC(=O)Nc2ccc(Cl)cc2)Nc2ccccc2)cc1 (stereo not given),IC50,[1],7 µg/mL
same,inhibition in vivo at 300 mg/kg,[11],5%
CCCCN(C(C)=O)[S+]([O-])(=NC(=O)N(C(C)=O)c1ccc(Cl)cc1)c1ccc(C)cc1 (stereo not given),IC50,[1],2.9 µg/mL
same,inhibition in vivo at 300 mg/kg,[10],10%
Cc1ccc([S+](N)([O-])=NC(=O)Nc2ccc(F)cc2)cc1 (stereo not given),IC50,[1],> 20 µg/mL
same,inhibition in vivo at 300 mg/kg,[10],0%
O=C(Nc1ccc(Cl)cc1)NS(=O)(=O)c1ccc2c(c1)CCC2 [SULOFENUR],Activity,[12],0.37 µM
same,inhibition in vivo at 150 mg/kg,[3],91%
Cc1ccc([S+](N)([O-])=NC(=O)Nc2ccc(Br)cc2)cc1 (stereo not given),IC50,[1],> 20 µg/mL
same,inhibition in vivo at 150 mg/kg,[3],100%
Cc1ccc([S+](N)([O-])=NC(=O)Nc2ccc(Cl)c(Cl)c2)cc1 (stereo not given),IC50,[1],> 20 µg/mL
same,inhibition in vivo at 300 mg/kg,[10],14%
N[S+]([O-])(=NC(=O)Nc1ccc(Cl)cc1)c1ccc(C(=O)O)cc1 (stereo not given),inhibition in vivo at 243 mg/kg,[13],0%
CCc1ccc([S+](N)([O-])=NC(=O)Nc2ccc(Cl)cc2)cc1 (stereo not given),IC50,[1],> 20 µg/mL
same,inhibition in vivo at 25 mg/kg,[14],91%
N[S+]([O-])(=NC(=O)Nc1ccc(Cl)cc1)c1ccccc1 (stereo not given),IC50,[1],> 20 µg/mL
same,inhibition in vivo at 300 mg/kg,[10],0%
N[S+]([O-])(=NC(=O)Nc1ccc(Cl)cc1)c1ccc(CO)cc1 (stereo not given),inhibition in vivo at 75 mg/kg,[6],99%
same,IC50,[1],> 20 µg/mL
N[S+]([O-])(=NC(=O)Nc1ccc(Cl)cc1)c1ccc(C(F)(F)F)cc1 (stereo not given),IC50,[1],15.2 µg/mL
same,inhibition,[15],Toxic
same,Lethality,[16],100%
CCCCNC(=O)N=[S+](N)([O-])c1ccc(C)cc1 (stereo not given),IC50,[1],> 20 µg/mL
same,inhibition in vivo at 300 mg/kg,[17],12%
Cc1ccc([S+](N)([O-])=NC(=O)N(C)c2ccc(Cl)cc2)cc1 (stereo not given),IC50,[1],> 20 µg/mL
same,inhibition in vivo at 150 mg/kg,[3],83%
Cc1ccc([S+](N)([O-])=NC(=O)Nc2ccc(O)cc2)cc1 (stereo not given),IC50,[1],> 20 µg/mL
same,inhibition in vivo at 300 mg/kg,[17],11%
CCCN[S+]([O-])(=NC(=O)Nc1ccc(Cl)cc1)c1ccc(C)cc1 (stereo not given),IC50,[1],10.9 µg/mL
same,inhibition in vivo at 300 mg/kg,[11],69%
Cc1ccc(S(=O)(=O)NC(=O)Nc2ccc(Cl)cc2)cc1 [LY-181984],Activity,[12],1.02 µM
same,inhibition in vivo at 150 mg/kg,[3],93%
Cc1ccc([S+](N)([O-])=NC(=O)Nc2ccc(Cl)cc2)cc1 (stereo in doubt; 16(+)),Inhibition,[3],5%
same,Dose converted,[8],17%
same,Dose converted,[9],< 0.3%
CN[S+]([O-])(=NC(=O)Nc1ccc(Cl)cc1)c1ccc(C)c(C)c1 (stereo not given),IC50,[1],16.2 µg/mL
same,inhibition in vivo at 25 mg/kg,[18],98%
Cc1ccc([S+]([O-])(=NC(=O)Nc2ccc(Cl)cc2)NCCc2ccccc2)cc1 (stereo not given),IC50,[1],5.3 µg/mL
same,inhibition in vivo at 300 mg/kg,[10],48%
